Experiment [1] relates to Mus musculus. Put plainly: Induction of autophagy in BALB/cAnNCrl mouse xenografted with human HCT116 cells assessed as increase in LC3-II level in tumor tissue at 30 mg/kg, po administered on day 1 to day 19 measured on day 19 by immunohistochemical analysis. In kind it is functional, organism-based. The method in brief: (§1)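 HCT-116 xenograft mice were dosed orally at 15 or 30 mg/kg, or 30 mg/kg for reference agents, for 19 days, with vehicle or saline controls. Tumor sections were stained for Ki-67, c-Myc, Ac-H3, BRD4, LC3-II, LIFR and p-STAT3 by immunohistochemistry, and TUNEL staining was used as the apoptosis marker.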
In general terms: Xenograft models place foreign cells or tissue in a host animal.

Experiment [2] has as its target T1, Bromodomain-containing protein 4 (Homo sapiens, UniProt O60885). Put plainly: Inhibition of BRD4 in human HCT116 cells assessed as activation of IL6-JAK-STAT signaling pathway by measuring increase in OSM mRNA level at 2 uM after 24 hrs by RT-PCR analysis. In kind it is cell-based. A digest of the protocol: (§2)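 HCT-116 cells were incubated for 24 hours with the test agents at 0.5, 2.0 or 10 μM. IL6, OSM, LIF and CTF1 mRNA levels were then measured.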

In experiment [3] the test system is HCT-116. Kind of experiment: Antiproliferative activity against human HCT116 cells assessed as reduction in cell viability measured after 24 to 48 hrs by MTT assay. In kind it is functional, cell-based.
The target in experiment [4] is T1, Bromodomain-containing protein 4. Kind of experiment: Inhibition of BRD4 in human HCT116 cells assessed as activation of IL6-JAK-STAT signaling pathway by measuring increase in LIF mRNA level at 2 uM after 24 hrs by RT-PCR analysis. In kind it is cell-based. A digest of the protocol: as §2
For experiment [5] the target is unchanged. Kind of experiment: Inhibition of BRD4 in human HCT116 cells assessed as activation of IL6-JAK-STAT signaling pathway by measuring increase in CTF1 mRNA level at 2 uM after 24 hrs by RT-PCR analysis. In kind it is cell-based. The method in brief: as §2
Experiment [6] has the same target. Put plainly: Inhibition of GST-tagged BRD4 bromodomain (unknown origin) using biotinylated histone H4KAc peptide (1 to 21 residues) as substrate by HTRF assay. For orientation: TR-FRET usually uses a lanthanide donor and a delayed reading to cut background.
For experiment [7] the target is unchanged. Kind of experiment: Inhibition of BRD4 in human HCT116 cells assessed as induction of autophagy by measuring p62 degradation at 2 uM measured after 24 hrs by Western blot analysis. In kind it is cell-based. A digest of the protocol: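 HCT-116 cells incubated 24 h with test agent at 2.0 µM, alongside 0.5 µM and 10 µM comparator treatments; LC3 and p62 protein detected by western blot.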
(In western blotting, separated proteins are transferred to a membrane and probed.)

Experiment [8] shares this target. Kind of experiment: Inhibition of BRD4 in human HCT116 cells assessed as induction of autophagy by measuring LC3-I cleavage to LC3-II at 2 uM measured after 24 hrs by Western blot analysis. In kind it is cell-based. A digest of the protocol:
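HCT-116 cells were treated for 24 hours with 0.5 μM, 2.0 μM or 10 μM agents. LC3 (LC3-I to LC3-II conversion) and p62 were then detected by western blot.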

For experiment [9] the target is unchanged. Kind of experiment: Inhibition of BRD4 in human HCT116 cells assessed as activation of IL6-JAK-STAT signaling pathway by measuring increase in IL6 mRNA level at 2 uM after 24 hrs by RT-PCR analysis. In kind it is cell-based. A digest of the protocol:
as §2

Experiment [10] concerns HCT-116. Kind of experiment: Effect on histone H3 expression level in human HCT116 cells measured after 24 hrs by Western blot analysis. In kind it is functional, cell-based.
Experiment [11] deals with Mus musculus. Kind of experiment: Increase in phosphorylated STAT3 expression in tumor tissue of BALB/cAnNCrl mouse xenografted with human HCT116 cells at 30 mg/kg, po administered on day 1 to day 19 measured on day 19 by immunohistochemical analysis. In kind it is functional, organism-based. A digest of the protocol:
as §1

Experiment [12] concerns Mus musculus. Kind of experiment: Increase in LIFR expression in tumor tissue of BALB/cAnNCrl mouse xenografted with human HCT116 cells at 30 mg/kg, po administered on day 1 to day 19 measured on day 19 by immunohistochemical analysis. In kind it is functional, organism-based. The method in brief:
as §1

Another experiment addresses Histone deacetylase 2 (Homo sapiens, UniProt Q92769).
A further experiment concerns SW-620. Put plainly: Antiproliferative activity against human SW620 cells assessed as reduction in cell viability measured after 24 to 48 hrs by MTT assay. In kind it is functional, cell-based.
Another experiment deals with T2, Histone deacetylase 7 (Homo sapiens, UniProt Q8WUI4).
T2 sequence (Q8WUI4 whole entry): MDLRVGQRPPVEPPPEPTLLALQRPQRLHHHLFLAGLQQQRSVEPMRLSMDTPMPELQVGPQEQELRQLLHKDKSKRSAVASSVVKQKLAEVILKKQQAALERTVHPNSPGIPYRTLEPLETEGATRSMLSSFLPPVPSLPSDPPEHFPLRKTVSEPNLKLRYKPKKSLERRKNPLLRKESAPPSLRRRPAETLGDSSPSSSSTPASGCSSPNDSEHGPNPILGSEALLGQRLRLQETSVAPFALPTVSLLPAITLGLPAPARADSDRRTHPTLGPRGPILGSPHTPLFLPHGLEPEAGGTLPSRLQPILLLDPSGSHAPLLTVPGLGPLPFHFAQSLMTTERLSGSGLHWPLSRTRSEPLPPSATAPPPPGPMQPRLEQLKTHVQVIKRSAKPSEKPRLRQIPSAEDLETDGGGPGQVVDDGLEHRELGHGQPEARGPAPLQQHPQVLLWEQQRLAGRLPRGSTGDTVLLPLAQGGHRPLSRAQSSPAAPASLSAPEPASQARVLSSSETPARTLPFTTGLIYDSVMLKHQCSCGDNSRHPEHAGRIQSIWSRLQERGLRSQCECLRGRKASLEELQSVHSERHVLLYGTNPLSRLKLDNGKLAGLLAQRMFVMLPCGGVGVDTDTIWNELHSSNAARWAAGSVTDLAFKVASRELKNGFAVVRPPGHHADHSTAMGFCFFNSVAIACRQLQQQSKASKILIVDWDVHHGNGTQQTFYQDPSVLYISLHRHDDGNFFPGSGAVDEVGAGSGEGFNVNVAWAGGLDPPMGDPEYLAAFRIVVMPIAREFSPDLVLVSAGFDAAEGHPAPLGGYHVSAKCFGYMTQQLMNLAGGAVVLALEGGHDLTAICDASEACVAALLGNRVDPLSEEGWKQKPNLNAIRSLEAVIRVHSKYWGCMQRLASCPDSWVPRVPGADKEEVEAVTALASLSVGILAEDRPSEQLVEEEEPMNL
Kind of experiment: Inhibition of HDAC7 (unknown origin) using biotinylated histone H3 KAc peptide (1 to 21 residues) as substrate by HTRF assay.

Another experiment concerns DLD-1. Kind of experiment: Antiproliferative activity against human DLD1 cells assessed as reduction in cell viability measured after 24 to 48 hrs by MTT assay. In kind it is functional, cell-based.
In experiment [13] the target is T3, Protein deacetylase HDAC6 (Homo sapiens, UniProt Q9UBN7).
T3 sequence (Q9UBN7 whole entry): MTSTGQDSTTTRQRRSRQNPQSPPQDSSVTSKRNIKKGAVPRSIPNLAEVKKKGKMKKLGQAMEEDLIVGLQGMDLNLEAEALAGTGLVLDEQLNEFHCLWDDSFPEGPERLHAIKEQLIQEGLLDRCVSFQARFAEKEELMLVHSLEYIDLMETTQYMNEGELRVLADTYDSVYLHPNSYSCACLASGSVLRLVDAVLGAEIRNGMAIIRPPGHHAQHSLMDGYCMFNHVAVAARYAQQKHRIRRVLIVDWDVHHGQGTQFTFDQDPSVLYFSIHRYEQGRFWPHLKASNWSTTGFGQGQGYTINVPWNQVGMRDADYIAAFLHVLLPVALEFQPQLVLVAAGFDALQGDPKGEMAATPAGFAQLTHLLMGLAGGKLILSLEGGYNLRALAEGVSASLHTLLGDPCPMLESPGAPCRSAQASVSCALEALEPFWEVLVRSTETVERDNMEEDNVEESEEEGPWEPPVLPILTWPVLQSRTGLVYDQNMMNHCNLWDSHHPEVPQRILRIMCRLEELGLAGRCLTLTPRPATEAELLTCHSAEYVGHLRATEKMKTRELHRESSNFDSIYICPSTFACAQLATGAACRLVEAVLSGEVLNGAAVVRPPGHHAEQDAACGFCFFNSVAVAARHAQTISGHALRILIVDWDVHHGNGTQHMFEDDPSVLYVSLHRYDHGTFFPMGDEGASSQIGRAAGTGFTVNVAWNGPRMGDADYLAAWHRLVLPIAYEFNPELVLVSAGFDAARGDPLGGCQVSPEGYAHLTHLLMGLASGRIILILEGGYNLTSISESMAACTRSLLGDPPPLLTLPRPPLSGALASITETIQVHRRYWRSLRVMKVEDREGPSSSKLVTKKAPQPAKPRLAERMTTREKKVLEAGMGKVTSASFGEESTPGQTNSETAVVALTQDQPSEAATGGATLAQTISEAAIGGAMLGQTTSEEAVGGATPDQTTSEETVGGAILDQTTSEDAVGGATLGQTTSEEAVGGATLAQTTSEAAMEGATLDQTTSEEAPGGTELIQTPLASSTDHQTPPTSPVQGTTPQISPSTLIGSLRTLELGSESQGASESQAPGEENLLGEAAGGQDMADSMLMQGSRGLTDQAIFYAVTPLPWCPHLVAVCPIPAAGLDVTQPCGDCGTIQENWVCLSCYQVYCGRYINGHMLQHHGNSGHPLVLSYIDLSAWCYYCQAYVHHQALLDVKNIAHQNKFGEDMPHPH
Put plainly: Inhibition of HDAC6 (unknown origin) using biotinylated histone H3 KAc peptide (1 to 21 residues) as substrate by HTRF assay.

The subject of experiment [14] is HCT-116. Kind of experiment: Decrease in BRD4 expression in human HCT116 cells incubated for 24 hrs by western blot analysis. In kind it is functional, cell-based.

The source made the active and inactive calls. The calls are words filed in the database; no cut-off is given here.

Chain of Histone deacetylase 2 (Q92769 whole entry): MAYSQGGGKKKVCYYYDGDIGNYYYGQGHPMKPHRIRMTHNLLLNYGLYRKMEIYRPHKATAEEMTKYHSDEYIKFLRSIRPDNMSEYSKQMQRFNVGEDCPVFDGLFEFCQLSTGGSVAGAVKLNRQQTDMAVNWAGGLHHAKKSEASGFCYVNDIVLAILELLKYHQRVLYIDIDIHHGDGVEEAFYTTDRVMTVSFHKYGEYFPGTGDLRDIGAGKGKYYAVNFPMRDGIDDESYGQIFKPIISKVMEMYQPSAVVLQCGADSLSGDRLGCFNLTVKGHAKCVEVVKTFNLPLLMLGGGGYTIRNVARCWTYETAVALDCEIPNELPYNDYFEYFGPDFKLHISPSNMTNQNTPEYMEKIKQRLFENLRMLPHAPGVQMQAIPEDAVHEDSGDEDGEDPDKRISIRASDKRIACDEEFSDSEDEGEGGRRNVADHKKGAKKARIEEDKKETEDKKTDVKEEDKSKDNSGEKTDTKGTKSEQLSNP

`Cc1cc(-c2nc3sc4c(c3c(=O)[nH]2)CCN(C)C4)cc(C)c1O`: the result in the experiment with Mus musculus [1] was Active. In addition, the inhibition entry in experiment [2], in experiment [4], in experiment [5] and in [9] was “inactive” each time. Moreover, the IC50 (in general, the midpoint of a concentration-inhibition curve) with HCT-116 [3] worked out at 1.33 µM; in experiment [6] it was 0.85 µM. Further, the inhibition entry in experiment [7] and in experiment [8] was “Active” each time.

On to `O=C(CCCCCCC(=O)Nc1ccccc1)NO`, for which the outcome with HCT-116 [10] was inactive. Besides, the result in the experiment with Mus musculus [11] and in the experiment on Mus musculus [12] was Active.

`Cc1cc(-c2nc3sc4c(c3c(=O)[nH]2)CCN(CCCCCC(=O)NO)C4)cc(C)c1O`: the half-maximal inhibitory concentration (IC50) at Histone deacetylase 2 is 0.136 µM; in the experiment with SW-620 it was 15.8 µM; in the experiment on HCT-116 [3] it was > 10 µM; on Histone deacetylase 7, > 10 µM; in the experiment with DLD-1, > 10 µM; in experiment [6], > 10 µM. In experiment [13], this compound returned an IC50 of 0.129 µM.

In the case of `COc1cc(OC)c2c(=O)[nH]c(-c3cc(C)c(OCCO)c(C)c3)nc2c1` [APABETALONE], the outcome in the experiment with HCT-116 [10] was inactive. The inhibition result in the experiment with HCT-116 [14] was “Active”. The IC50 was > 10 µM in the experiment with SW-620, 12.8 µM in the experiment on HCT-116 [3] and > 10 µM in the experiment with DLD-1.

As to `Cc1cc(-c2nc3sc4c(c3c(=O)[nH]2)CCN(C)C4)cc(C)c1OCc1cccc(C(=O)Nc2ccccc2N)c1`, the concentration for half-maximal inhibition (IC50) was 0.86 µM against Histone deacetylase 2; > 10 µM with SW-620; 4.53 µM in the experiment on HCT-116 [3]; > 10 µM on Histone deacetylase 7; > 10 µM with DLD-1; 3.48 µM in experiment [6]. Also, the IC50 in [13] was > 10 µM.

For `Cc1cc(-c2nc3sc4c(c3c(=O)[nH]2)CCN(C)C4)cc(C)c1OCCCCCC(=O)Nc1ccccc1N`, the IC50 against Histone deacetylase 2 is 0.17 µM; in the experiment with SW-620 it was 9.87 µM; with HCT-116 [3], 6.93 µM; on Histone deacetylase 7, > 10 µM; in the experiment with DLD-1, > 10 µM; in experiment [6], 2.19 µM. Further, in experiment [13], the IC50 is > 10 µM.

For the compound `Cc1cc(-c2nc3sc4c(c3c(=O)[nH]2)CCN(C)C4)cc(C)c1OCc1ccc(/C=C/C(=O)NO)cc1`, the IC50 on Histone deacetylase 2 is 0.097 µM; in the experiment with SW-620, 2.34 µM; in the experiment with HCT-116 [3] it was 0.92 µM; on Histone deacetylase 7, > 10 µM; with DLD-1 it was 3.67 µM; in [6] it was 1.19 µM. Moreover, the half-inhibitory concentration (IC50) in experiment [13] was 0.202 µM.

Take `Cc1noc(C)c1-c1nc2sc3c(c2c(=O)[nH]1)CCN(CCCC(=O)NO)C3`: the IC50 against Histone deacetylase 2 is 0.282 µM; in the experiment with SW-620 it was 9.86 µM; with HCT-116 [3], 18 µM; at Histone deacetylase 7 it was > 10 µM; with DLD-1 it was 19.6 µM; in experiment [6], > 10 µM. The compound further showed a 50% inhibitory concentration (IC50) in experiment [13] of 0.464 µM.

As for `Cc1noc(C)c1-c1nc2sc3c(c2c(=O)[nH]1)CCN(CCCCCC(=O)NO)C3`, the IC50 on Histone deacetylase 2 was 0.135 µM; in the experiment with SW-620, 8.47 µM; in the experiment on HCT-116 [3], 15.3 µM; against Histone deacetylase 7, > 10 µM; in the experiment on DLD-1, 16.8 µM; in experiment [6], > 10 µM. The IC50 in experiment [13] amounted to 0.156 µM.
